Here are results for seven compounds from ChEMBL document CHEMBL2086383, “Antitumor agents. 293. Nontoxic dimethyl-4,4'-dimethoxy-5,6,5',6'-dimethylenedioxybiphenyl-2,2'-dicarboxylate (DDB) analogues chemosensitize multidrug-resistant cancer cells to clinical anticancer drugs” (J Med Chem, 2012).

What all share (format): cell-based
Data set [1] has as its system NIH3T3. Description: Inhibition of human P-gp-mediated multidrug-resistance in mouse NIH3T3 MDR cells assessed as potentiation of in paclitaxel-induced cytotoxic activity at 10 uM after 72 hrs by SRB assay. Conditions: human P-gp expressed in mouse cells.
The subject of data set [2] is KBVIN. Description: Inhibition of P-gp-mediated multidrug-resistance in human KBVIN cells assessed as fold decrease in paclitaxel IC50 for cytotoxic activity at 10 uM after 72 hrs by SRB assay relative to control. The method in brief:
(§1)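 KBvin cells were exposed to graded concentrations of anticancer drug (doxorubicin, paclitaxel or vincristine), alone or with 10 μM test compound, for 72 h. Growth was read by SRB assay. IC50 was found by log-linear interpolation. Reversal fold = IC50 (drug alone) / IC50 (drug + compound). Verapamil was the positive control. Each experiment was run at least three times.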

In data set [3] the test system is KBVIN. In words: Inhibition of P-gp-mediated multidrug-resistance in human KBVIN cells assessed as fold decrease in doxorubicin IC50 for cytotoxic activity at 10 uM after 72 hrs by SRB assay relative to control. The method in brief:
as §1

The test system of the next data set is DU-145. In words: Antiproliferative activity against human DU145 cells after 72 hrs by SRB assay. Particulars: Homo sapiens, DU-145, 72 h. The procedure, abridged:
(§2)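 SRB assay. Cells at 3–5 × 10^3/well were exposed to a range of sample concentrations for 72 h. They were fixed in 50% TCA for 30 min, stained with 0.04% SRB for 30 min, and the dye was dissolved in 10 mM Tris base. Absorbance read at 515 nm. Medium was RPMI 1640 with 10% FBS at 37 °C, 5% CO2. KBvin cells were kept in 100 nM vincristine.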
Background: Sulforhodamine B stains cellular protein and so reports cell mass.

Data set [4] deals with ATP-dependent translocase ABCB1 (Homo sapiens, UniProt P08183). In words: Inhibition of P-gp over expressed in human multidrug-resistant KBVIN cells assessed as intracellular accumulation of doxorubicin at 10uM after 3 hrs by fluorescence microplate reader analysis relative to control. The procedure, abridged: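 KBvin cells at 5 × 10^3/well were pretreated with compound for 1 h, then given doxorubicin (10 μM final) for 3 h. Cells were washed with ice-cold PBS and lysed in 1% SDS/PBS. Verapamil or CsA served as positive control.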
Chain of ATP-dependent translocase ABCB1 (P08183 whole entry): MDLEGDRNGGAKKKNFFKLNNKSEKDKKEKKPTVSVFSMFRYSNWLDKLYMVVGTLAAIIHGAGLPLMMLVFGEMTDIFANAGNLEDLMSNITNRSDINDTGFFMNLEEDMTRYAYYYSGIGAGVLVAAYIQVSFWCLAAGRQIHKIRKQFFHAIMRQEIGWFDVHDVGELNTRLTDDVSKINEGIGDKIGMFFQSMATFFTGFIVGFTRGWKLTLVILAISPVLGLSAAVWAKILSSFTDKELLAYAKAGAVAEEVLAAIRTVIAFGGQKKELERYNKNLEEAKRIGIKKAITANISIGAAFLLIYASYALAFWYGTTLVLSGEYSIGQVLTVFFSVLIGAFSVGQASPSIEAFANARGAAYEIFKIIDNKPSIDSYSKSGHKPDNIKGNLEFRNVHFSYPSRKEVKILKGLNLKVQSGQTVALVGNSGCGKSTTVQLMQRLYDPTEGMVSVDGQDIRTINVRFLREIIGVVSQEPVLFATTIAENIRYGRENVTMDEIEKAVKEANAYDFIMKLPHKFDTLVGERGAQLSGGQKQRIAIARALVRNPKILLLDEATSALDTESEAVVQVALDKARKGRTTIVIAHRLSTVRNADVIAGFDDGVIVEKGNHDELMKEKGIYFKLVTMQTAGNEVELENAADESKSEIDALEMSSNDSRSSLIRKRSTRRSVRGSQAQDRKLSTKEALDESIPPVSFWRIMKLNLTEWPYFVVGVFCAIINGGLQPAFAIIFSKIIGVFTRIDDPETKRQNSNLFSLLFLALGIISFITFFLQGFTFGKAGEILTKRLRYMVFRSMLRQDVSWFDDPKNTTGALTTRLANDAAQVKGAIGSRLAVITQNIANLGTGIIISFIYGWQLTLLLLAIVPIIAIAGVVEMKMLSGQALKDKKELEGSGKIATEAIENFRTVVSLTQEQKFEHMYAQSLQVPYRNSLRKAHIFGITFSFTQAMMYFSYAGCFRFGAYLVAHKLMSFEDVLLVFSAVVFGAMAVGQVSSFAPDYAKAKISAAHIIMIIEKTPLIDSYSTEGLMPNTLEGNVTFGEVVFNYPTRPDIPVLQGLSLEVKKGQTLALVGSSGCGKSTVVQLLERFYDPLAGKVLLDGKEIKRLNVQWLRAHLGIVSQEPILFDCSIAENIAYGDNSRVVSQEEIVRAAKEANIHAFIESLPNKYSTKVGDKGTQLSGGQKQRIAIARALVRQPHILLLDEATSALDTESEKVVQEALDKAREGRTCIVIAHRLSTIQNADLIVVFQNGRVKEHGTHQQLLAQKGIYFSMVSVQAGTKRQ

The subject of data set [5] is KBVIN. Description: Inhibition of P-gp-mediated multidrug-resistance in human KBVIN cells assessed as fold decrease in vincristine IC50 for cytotoxic activity at 10 uM after 72 hrs by SRB assay relative to control. The procedure, abridged: as §1
Another data set deals with KB. Description: Antiproliferative activity against human KB cells after 72 hrs by SRB assay. Conditions: Homo sapiens, KB. The procedure, abridged:
as §2

In a further data set the test system is A549. Description: Antiproliferative activity against human A549 cells after 72 hrs by SRB assay. Conditions: Homo sapiens, A549, 72 h. The method in brief:
as §2

The subject of data set [6] is NIH3T3. Description: Inhibition of human P-gp-mediated multidrug-resistance in mouse NIH3T3 MDR cells assessed as potentiation of in vincristine-induced cytotoxic activity at 10 uM after 72 hrs by SRB assay. Particulars: Mus musculus cells expressing human P-gp.
Data set [7] in a line: Antiproliferative activity against human multidrug-resistant KBVIN cells after 72 hrs by SRB assay. Conditions: Homo sapiens, KBVIN. The procedure, abridged:
as §2

pIC50: −log10 of the molar value. The source made the active and inactive calls. The calls are words filed in the database; no cut-off is given here. Some results are limits rather than exact numbers.

For orientation: pIC50 means the IC50 on a negative log10 scale, so that one unit is a factor of ten. Read a low pIC50 as a high IC50. Regarding `COc1ccc(C(=O)OCc2cc(OC)c3c(c2-c2c(COC(=O)c4ccc(OC)c(OC)c4)cc(OC)c4c2OCO4)OCO3)cc1OC`, the inhibition entry in the data set with NIH3T3 [1] and in the data set with NIH3T3 [6] was “Active” each time. Moreover, the fold change (FC) in the data set on KBVIN [2] was 89; in the data set with KBVIN [3], 21; in data set [4], 1.2; in the data set on KBVIN [5], 202. The pIC50 (in the data set with DU-145; in the data set on KB; in the data set with A549; in data set [7]) was less than 4.00 in each case.

Turning to `COc1cc(COC(=O)C=C(C)C)c(-c2c(COC(=O)C=C(C)C)cc(OC)c3c2OCO3)c2c1OCO2`, the inhibition entry in the data set with NIH3T3 [1] and with NIH3T3 [6] was “Active” each time. In addition, the fold change (FC) in the data set on KBVIN [2] was found to be 326; in the data set with KBVIN [3], 7; in data set [4], 1.2; in the data set on KBVIN [5], 560. Further, the pIC50 (with DU-145; in the data set on KB; in the data set on A549; in [7]) was less than 4.00 in each case.

Regarding `COc1cc(COC(=O)c2ccccc2)c(-c2c(COC(=O)c3ccccc3)cc(OC)c3c2OCO3)c2c1OCO2`, the inhibition result in the data set with NIH3T3 [1] and with NIH3T3 [6] was “Active” in each case. Further, the fold change (FC) with KBVIN [2] turned out to be 167; in the data set on KBVIN [3], 9; in data set [4], 1.2; with KBVIN [5], 101. Further, the negative-log IC50 (pIC50) (in the data set with DU-145; in the data set with KB; in the data set with A549; in [7]) was less than 4.00 each time.

Consider `COc1ccc(C(=O)OCc2cc(OC)c3c(c2-c2c(COC(=O)c4ccc(OC)cc4)cc(OC)c4c2OCO4)OCO3)cc1`, for which the inhibition result in the data set with NIH3T3 [1] and in the data set on NIH3T3 [6] was “Active” each time. The fold change (FC) in the data set on KBVIN [2] was determined as 27; with KBVIN [3] it was 11; in data set [4] it was 1.2; in the data set with KBVIN [5], 50. The pIC50 (with DU-145; with KB; with A549; in [7]) was less than 4.00 throughout.

Regarding `COc1cc(COC(=O)CC(C)C)c(-c2c(COC(=O)CC(C)C)cc(OC)c3c2OCO3)c2c1OCO2`, the inhibition entry in the data set with NIH3T3 [1] and with NIH3T3 [6] was “Active” throughout. Moreover, the fold change (FC) in the data set with KBVIN [2] was 112; in the data set on KBVIN [3], 6; in data set [4], 1.2; in the data set on KBVIN [5] it was 79. In addition, the negative-log IC50 (pIC50) (in the data set with DU-145; with KB; with A549; in data set [7]) was less than 4.00 each time.

`CCCCC(=O)OCc1cc(OC)c2c(c1-c1c(COC(=O)CCCC)cc(OC)c3c1OCO3)OCO2`: the inhibition entry in the data set on NIH3T3 [1] and in the data set with NIH3T3 [6] was “Active” throughout. Besides, the fold change (FC) in the data set on KBVIN [2] turned out to be 24; in the data set on KBVIN [3], 9; in data set [4] it was 1.2; with KBVIN [5] it was 161. Besides, the pIC50 (in the data set on DU-145; in the data set on KB; in the data set with A549; in [7]) was less than 4.00 throughout.

Take `CCC(C)C(=O)OCc1cc(OC)c2c(c1-c1c(COC(=O)C(C)CC)cc(OC)c3c1OCO3)OCO2` (racemic): the inhibition result with NIH3T3 [1] and in the data set on NIH3T3 [6] was “Active” each time. Also, the fold change (FC) with KBVIN [2] worked out at 26; in the data set on KBVIN [3], 21; in data set [4], 1.2; in the data set on KBVIN [5], 70. The pIC50 (with DU-145; in the data set on KB; in the data set with A549; in [7]) was less than 4.00 throughout.
